Assay results from ChEMBL document CHEMBL2440094, “Thiazolidinone-peptide hybrids as dengue virus protease inhibitors with antiviral activity in cell culture” (J Med Chem, 2013).
Activity calls are given as the source filed them. The calls are words filed in the database; no cut-off is given here.

Key:
[1] = system: dengue virus type 2; test: Antiviral activity against Dengue virus 2 infected in human Huh-7 cells assessed as inhibition of viral replication after 48 hrs by luciferase reporter gene assay; assay type: functional, organism-based; details: Huh-7, 48 h
Procedure, shortened: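 Huh-7 cells seeded 5000/well, incubated overnight at 37 °C, then given compound (1.56–50 μM final, 2-fold series in DMEM with 10% FCS). Dengue 2 renilla luciferase reporter virus (MOI 10) added 4 h later. After 48 h at 37 °C, cells lysed and renilla luminescence read with coelenterazine. At least four wells per concentration, expressed relative to DMSO control. EC50 by nonlinear regression.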

[2] = Permeability of the compound by PAMPA; assay type: ADME; details: read-out: permeability
Procedure, shortened: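 PAMPA with precoated trilayer lipid/oil/lipid membranes, donor wells holding 200 μM compound in PBS pH 7.4 (2% DMSO final), in triplicate. Incubated 5 h at room temperature. Donor and acceptor concentrations determined by UV plate reader or HPLC-UV against calibration curves. Pe and mass retention R calculated.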

[3] = biological target: Prothrombin (Homo sapiens) (UniProt P00734); test: Inhibition of thrombin (unknown origin) using Boc-Val-Pro-Arg-AMC as substrate at 25 uM after 10 mins by continuous fluorimetric assay
Procedure, shortened: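 Thrombin (10 nM) preincubated 15 min with inhibitor (25 μM final) in 50 mM Tris-HCl pH 7.5, 150 mM NaCl, 0.05% Tween 20. Boc-Val-Pro-Arg-AMC then added to 50 μM (Km 16 μM). Fluorescence (ex 355 nm, em 460 nm) followed for 10 min as slope. Triplicate; percent inhibition versus no-inhibitor control.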

[4] = system: West Nile virus; test: Inhibition of West Nile virus NS2B-NS3 protease expressed in Escherichia coli BL 21 (DE3) using Abz-Gly-Leu-Lys-Arg-Gly-Gly-3-(NO2)Tyr as substrate at 50 uM after 15 mins
[5] = system: Dengue virus; test: Inhibition of Dengue virus NS2B-NS3 protease expressed in Escherichia coli BL 21 (DE3) using Abz-Nle-Lys-Arg-Arg-Ser-3-(NO2)Tyr as substrate at 50 uM after 15 mins
[6] = system: Huh-7; test: Cytotoxicity against human HuH7 cells at <50 uM after 48 hrs by firefly reporter assay; assay type: cell-based; details: huh-7, 48 h
Procedure, shortened: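 Uninfected Huh-7 cells stably expressing firefly luciferase, seeded 5000/well and incubated overnight at 37 °C. Compound added at 1.56–50 μM, plus 100, 200 and 400 μM, then incubated as for infected cells (further 48 h after the 4 h point). Firefly luminescence read with 70 μM luciferin and 2 mM ATP. Mean of three wells as percent of DMSO control.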

SMILES | EC50 [1] [µM] | Papp [2] [×10⁻⁶ cm/s] | inhibition [3] | inhibition [4] | inhibition [5] [%] | Activity [6]
CCCC[C@H](NC(=O)[C@H](CCCCN)NC(=O)[C@H](CCCNC(=N)N)NC(=O)c1cccc(/C=C2\SC(=O)N(C3CCCC3)C2=O)c1)C(N)=O | 53.8 | 1.9 | 13% | 52.9% | 92.4 | 
CCCC[C@H](NC(=O)[C@H](CCCCN)NC(=O)[C@H](CCCNC(=N)N)NC(=O)[C@H](Cc1ccccc1)N1C(=O)/C(=C/c2ccc(OC)c(OC)c2)SC1=S)C(N)=O | > 50 |  | 18.9% | 25% | 60.8 | 
CCCC[C@H](NC(=O)[C@H](CCCNC(=N)N)NC(=O)[C@H](CCCNC(=N)N)NC(=O)c1ccc(/C=C2\SC(=O)N(Cc3ccccc3)C2=O)cc1)C(N)=O |  |  | 13.7% | 74% | 92.7 | 
CCCC[C@@H](NC(=O)[C@@H](CCCCN)NC(=O)[C@@H](CCCNC(=N)N)NC(=O)c1ccc(/C=C2\SC(=O)N(Cc3ccccc3)C2=O)cc1)C(N)=O |  | 0.29 | 11.1% | 47.5% | 73.9 | 
N=C(N)NCCC[C@H](NC(=O)c1ccc(/C=C2\SC(=O)N(Cc3ccccc3)C2=O)cc1)C(=O)N[C@@H](CCCCN)C(N)=O |  |  | inactive | 76.2% | 83.1 | 
CCCC[C@H](NC(=O)[C@H](CCCC)NC(=O)[C@H](CCCNC(=N)N)NC(=O)c1ccc(/C=C2\SC(=O)N(Cc3ccccc3)C2=O)cc1)C(N)=O |  |  | 8.3% | 88.3% | 81.4 | 
CCCC[C@H](NC(=O)[C@H](CCCCN)NC(=O)[C@H](CCCNC(=N)N)NC(=O)c1cccc(/C=C2\SC(=S)NC2=O)c1)C(N)=O | > 50 |  | 17.6% | 34.6% | 75.2 | 
CCCC[C@H](NC(=O)[C@H](CCCCN)NC(=O)[C@H](CCCNC(=N)N)NC(=O)c1ccc(/C=C2\SC(=O)N(c3ccc(C)cc3)C2=O)cc1)C(N)=O |  | 0.66 | 13.8% | 42.4% | 93.8 | 
CCCC[C@H](NC(=O)[C@H](CCCCN)NC(=O)[C@H](CCCNC(=N)N)NC(=O)c1ccc(/C=C2\SC(=S)N(c3ccc(C)cc3)C2=O)cc1)C(N)=O |  |  | 10.2% | 50.9% | 95 | 
CCCC[C@H](NC(=O)[C@H](CCCCN)NC(=O)[C@H](CCCNC(=N)N)NC(=O)CC1SC(=S)N(Cc2ccc(OC)cc2)C1=O)C(N)=O (some centres undefined) | 30.3 |  | 76.8% | inactive | 23 | 
CCCC[C@H](NC(=O)[C@H](CCCCN)NC(=O)[C@H](CCCCN)NC(=O)c1ccc(/C=C2\SC(=O)N(Cc3ccccc3)C2=O)cc1)C(N)=O |  |  | 16.7% | 36.9% | 83 | 
CCCC[C@H](NC(=O)[C@H](CCCNC(=N)N)NC(=O)[C@H](CCCCN)NC(=O)c1ccc(/C=C2\SC(=O)N(Cc3ccccc3)C2=O)cc1)C(N)=O |  |  | 10.2% | 60.9% | 72.1 | 
CCCC[C@H](NC(=O)c1ccc(/C=C2\SC(=O)N(Cc3ccccc3)C2=O)cc1)C(=O)N[C@@H](CCCCN)C(=O)N[C@@H](CCCNC(=N)N)C(N)=O |  |  | 6.3% | 60.3% | 66.8 | 
CCCC[C@H](NC(=O)[C@H](CCCCN)NC(=O)[C@H](CCCNC(=N)N)NC(=O)c1ccc(/C=C2\NC(=S)N(c3ccccc3)C2=O)cc1)C(N)=O |  |  | 18% | 44.1% | 85.2 | 
CCCC[C@H](NC(=O)[C@H](CCCCN)NC(=O)[C@H](CCCNC(=N)N)NC(=O)c1ccc(/C=C2\SC(=S)N(c3ccc(F)cc3)C2=O)cc1)C(N)=O |  |  | 6.5% | 35.5% | 89.7 | 
CCCC[C@H](NC(=O)[C@H](CCCCN)NC(=O)[C@H](CCCNC(=N)N)NC(=O)c1ccc(/C=C2\SC(=S)N(c3ccc(OC)cc3)C2=O)cc1)C(N)=O | 42.5 | 0.59 | 8.5% | 42.9% | 92.5 | 
CCCC[C@H](NC(=O)[C@H](CCCCN)NC(=O)[C@H](CCCNC(=N)N)NC(=O)CN1C(=O)/C(=C/c2ccc(OC)c(OC)c2)SC1=S)C(N)=O |  |  | 13.8% | 30.2% | 46.5 | 
O=C(O)c1ccc(/C=C2\SC(=O)N(Cc3ccccc3)C2=O)cc1 |  |  | 12.2% | 22.1% | 30.7 | 
N=C(N)NCCC[C@H](NC(=O)c1ccc(/C=C2\SC(=O)N(Cc3ccccc3)C2=O)cc1)C(N)=O |  |  | 13.2% | 16.9% | 32.4 | 
CCCC[C@H](NC(=O)[C@H](CCCCN)NC(=O)[C@H](CCCNC(=N)N)NC(=O)c1ccc(/C=C2\NC(=S)N(Cc3ccccc3)C2=O)cc1)C(N)=O |  |  | 11.4% | 29.2% | 83.5 | 

Second part, led by results:

EC50 [1] [µM] | Papp [2] [×10⁻⁶ cm/s] | inhibition [3] | inhibition [4] | inhibition [5] [%] | SMILES | Activity [6]
> 50 |  | 14.5% | 27% | 84.4 | CCCC[C@H](NC(=O)[C@H](CCCCN)NC(=O)[C@H](CCCNC(=N)N)NC(=O)c1ccc(/C=C2\SC(=O)NC2=O)cc1)C(N)=O | Non-toxic
 |  | 13.6% | 45.4% | 93.4 | CCCC[C@H](NC(=O)[C@H](CCCCN)NC(=O)[C@H](CCCNC(=N)N)NC(=O)c1ccc(/C=C2\SC(=S)N(CC)C2=O)cc1)C(N)=O | 
 |  | 22.8% | 22.4% | 89.3 | CCCC[C@H](NC(=O)[C@H](CCCCN)NC(=O)[C@H](CCCNC(=N)N)NC(=O)c1ccc(/C=C2\SC(=S)N(CCOC(C)=O)C2=O)cc1)C(N)=O | 
> 50 |  | 11.8% | 26.5% | 95.9 | CCCC[C@H](NC(=O)[C@H](CCCCN)NC(=O)[C@H](CCCNC(=N)N)NC(=O)c1ccc(/C=C2\SC(=O)N(CCO)C2=O)cc1)C(N)=O | 
 |  | 19% | 48.5% | 96.5 | CCCC[C@H](NC(=O)[C@H](CCCCN)NC(=O)[C@H](CCCNC(=N)N)NC(=O)c1ccc(/C=C2\SC(=O)N(CC)C2=O)cc1)C(N)=O | 
 |  | 13.3% | 53.4% | 93.3 | CCCC[C@H](NC(=O)[C@H](CCCCN)NC(=O)[C@H](CCCNC(=N)N)NC(=O)c1ccc(/C=C2\SC(=S)N(CC3CCCO3)C2=O)cc1)C(N)=O (some centres undefined) | 
 |  | 12.5% | 33.2% | 93.2 | C=CCN1C(=O)S/C(=C\c2ccc(C(=O)N[C@@H](CCCNC(=N)N)C(=O)N[C@@H](CCCCN)C(=O)N[C@@H](CCCC)C(N)=O)cc2)C1=O | 
 |  | 14.2% | 37.8% | 90 | CCCC[C@H](NC(=O)[C@H](CCCCN)NC(=O)[C@H](CCCNC(=N)N)NC(=O)c1ccc(/C=C2\SC(=S)N(c3ccccc3)C2=O)cc1)C(N)=O | 
 |  | 11% | 52.7% | 94.2 | CCCC[C@H](NC(=O)[C@H](CCCCN)NC(=O)[C@H](CCCNC(=N)N)NC(=O)c1ccc(/C=C2\SC(=S)N(CCC)C2=O)cc1)C(N)=O | 
 |  | 10.6% | 30.9% | 95.8 | CCCC[C@H](NC(=O)[C@H](CCCCN)NC(=O)[C@H](CCCNC(=N)N)NC(=O)c1ccc(/C=C2\SC(=O)N(C(C)C)C2=O)cc1)C(N)=O | 
 |  | 6.3% | 46.4% | 94.6 | CCCC[C@H](NC(=O)[C@H](CCCCN)NC(=O)[C@H](CCCNC(=N)N)NC(=O)c1ccc(/C=C2\SC(=S)N(C3CC3)C2=O)cc1)C(N)=O | 
 |  | 12% | 63.7% | 94.4 | CCCC[C@H](NC(=O)[C@H](CCCCN)NC(=O)[C@H](CCCNC(=N)N)NC(=O)c1ccc(/C=C2\SC(=S)N(C(C)C)C2=O)cc1)C(N)=O | 
35.7 | 1.02 | 11.1% | 53.6% | 96.7 | CCCC[C@H](NC(=O)[C@H](CCCCN)NC(=O)[C@H](CCCNC(=N)N)NC(=O)c1ccc(/C=C2\SC(=S)N(c3ccc(Cl)cc3)C2=O)cc1)C(N)=O | 
> 50 |  | 12.9% | 28.4% | 90.3 | CCCC[C@H](NC(=O)[C@H](CCCCN)NC(=O)[C@H](CCCNC(=N)N)NC(=O)c1ccc(/C=C2\SC(=S)N(CCO)C2=O)cc1)C(N)=O | 
 |  | 9.2% | 38.1% | 91.1 | CCCC[C@H](NC(=O)[C@H](CCCCN)NC(=O)[C@H](CCCNC(=N)N)NC(=O)c1ccc(/C=C2\SC(=O)N(C)C2=O)cc1)C(N)=O | Non-toxic
 |  | inactive | 33.6% | 94.5 | CCCC[C@H](NC(=O)[C@H](CCCCN)NC(=O)[C@H](CCCNC(=N)N)NC(=O)c1ccc(/C=C2\SC(=O)N(CCC)C2=O)cc1)C(N)=O | 
